Screens: PubChem BioAssay, several laboratories
An excerpt weighted towards active compounds, which were near 4% of everything screened.
MT stabilize HCS: stabilizes microtubules in HeLa cells. % tubulin-high responders, % at 10 µM. HeLa tubulin immunostaining HCS, 24 h; share of cells brighter than vehicle mean+2SD. 200,000 tested, 0.83% active;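 active = plate Z-score above 3 for both tubulin-high and condensed-nucleus cell shares, with cell loss under 80%, at 10 µM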;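 note: anti alpha tubulin signal scored within the nucleus-defined area of each cell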
bCat nuc transl: alters nuclear translocation of beta-catenin in HeLa cells | immunofluorescence imaging | nuclear translocation activity, % at 5 µM | 190,000 tested, 0.3% active | AID 1665;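 active = nuclear translocation activity above 50% at 5 µM, with a well cell count of 50 or more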;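 note: per-cell ratio of nuclear to cytoplasmic median beta-catenin stain intensity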
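System: Human HeLa cells, endogenous beta-catenin | Compound dosing: 5 µM primary, 0.02–20 µM confirmation | Timing: 24 h compound exposure at 37°C, 5% CO2 | Measured by: Fluorescence imaging of beta-catenin antibody stain plus DAPI | Read-out basis: % activation of per-cell nuclear versus cytoplasmic median beta-catenin signal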
Cl transport mod: modulators of human KCC2 chloride dependent transport. 190,000 tested, 2.2% active. KCC2 cells, thallium flux FluoZin-2 fluorescence. B-score of Tl+ flux slope (higher = more flux/activation; lower = inhibition) at 10 µM;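 active = thallium flux slope and its plate-corrected score both differing from the plate sample mean at a set confidence after two filtering rounds, in either direction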;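 note: slope of fluorescence scaled to starting intensity during 10 to 20 s after thallium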
Pf gamet viab: P. falciparum stage V gametocyte viability inhibition | P. falciparum stage V gametocytes, ATP luminescence, 24 h | inhibition, % at 10.9 µM | 150,000 tested, 0.065% active | AID 743093;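 active = inhibition above the mean plus 3 SD of compounds within the control limits, set per campaign, cut at about 38% in these data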
WT yeast gro inh: growth inhibition of WT yeast, mitochondrial fusion screen; mitochondrial fusion phenotypic screen, WT strain; inhibition, % at 10 µM; 190,000 tested, 2.1% active; AID 1362; in the data active = inhibition above about 58%; tested in S. cerevisiae
Of the large screens only hits and unclear results are named; the others gave an inactive call.

COC(=O)C(CC(=O)c1ccc(Br)cc1)n1cccn1 (stereo unspecified)	none (no result: MT stabilize HCS, bCat nuc transl, Cl transport mod, WT yeast gro inh)
Cc1cc(C)nc(SCC(=O)Nc2nc(-c3ccccc3)c(-c3ccccc3)o2)n1	none
CCCn1ncc(CN2CCC(N3CCC(C(=O)N4CCOCC4)CC3)CC2)c1C	none
O=C(NNC(=O)c1sccc1-n1cccc1)c1ccc(Cl)cc1	Cl transport mod 15
COc1ccc(F)cc1C(=O)C1CCCN(C(=O)c2ocnc2C)C1 (stereo unspecified)	none
CN(C)CCCNCCCNC(=O)/C(=N\O)c1ccccc1	none (no result: MT stabilize HCS, WT yeast gro inh)
COc1ccc(C(=O)NCc2nnc(SCC(=O)Nc3ccccc3OC)n2C)cc1	none (no result: Pf gamet viab)
Cc1ccc(-c2csc(NC(=S)NC(=O)c3cccs3)n2)cc1	none
CCO[C@H]1OC(C(=O)N2CCCCCCC2)=C[C@@H](c2ccccc2)[C@@H]1CCCO	none
S=C(NC1CCCCC1)N(CCc1ccccc1)CCc1ccccc1	WT yeast gro inh 62.5
COc1ccc(Cl)cc1S(=O)(=O)n1cnc2ccccc21	MT stabilize HCS 26.4 (no result: Pf gamet viab)
O=C(c1ccco1)N1CCN(C/C=C/c2ccccc2)CC1	none (no result: Cl transport mod)
Cc1ccc(C(=O)Nc2nc(-c3ccccc3)c(-c3ccccc3)o2)cc1	Cl transport mod 31, WT yeast gro inh 69
Cc1cc(N2CCCCC2)nc(-c2ccc(Br)cc2)n1	WT yeast gro inh 65.9
Nn1c(Nc2ccccc2)nc2sc3c(c2c1=O)CCC3	none (no result: Cl transport mod, Pf gamet viab)
CCOC(=O)c1[nH]c(C)c(C(=O)N2CCc3ccccc32)c1C	MT stabilize HCS 29, bCat nuc transl 83 (no result: Pf gamet viab)
CC(C)(C)C(=O)Nc1cc(NC(=O)C(C)(C)C)cc(C(=O)Nc2c[nH]c(=O)[nH]c2=O)c1	none (no result: MT stabilize HCS, bCat nuc transl, Cl transport mod, WT yeast gro inh)
CC(=O)Nc1cccc(NC(=O)CSc2nnnn2Cc2ccccc2)c1	WT yeast gro inh 75 (no result: Pf gamet viab)
CCOc1ccc2nc(/N=C/c3c(C)[nH]n(-c4ccccc4)c3=O)sc2c1	Cl transport mod 77 (no result: bCat nuc transl)
